From ChEMBL document CHEMBL1157681 (Bioorg Med Chem, 2010)
The source made the active and inactive calls. The calls are words filed in the database; no cut-off is given here.

How the values were obtained:
MCF7 [1] = test: Antiproliferative activity against human MCF7 cells after 72 hrs by MTS/PMS assay; format: functional, cell-based; settings: MCF7, 72 h
Procedure, shortened: (§1)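 Cells grown at 37 °C in humidified 5% CO2, seeded at 2000/well and left to attach overnight. Compound added at varying concentrations in DMSO (1% final) for 72 h. Viable cells read by MTS/PMS, normalized to 1% DMSO wells as 100% proliferation. IC50 taken from separate experiments run in triplicate.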

SK-BR-3 [2] = test: Antiproliferative activity against human SKBR3 cells after 72 hrs by MTS/PMS assay; format: functional, cell-based; settings: SK-BR-3, 72 h; procedure, shortened: as §1
SK-BR-3 [3] = test: Ratio of IC50 for human SK-BR-3 cells to IC50 for human MCF7 cells; format: functional
MCF7 [4] = test: Inhibition of heat shock response-induced increase in HSP90 protein level in human MCF7 cells at 1 to 100 uM after 24 hrs by Western blot analysis; format: functional, cell-based
[5] = target: Heat shock protein HSP 90-beta (Homo sapiens) (UniProt P08238); test: Inhibition of HSP90 in human MCF7 cells assessed as induction of HSP90 client protein cRaf degradation after 24 hrs by Western blot analysis; format: cell-based
Sequence of Heat shock protein HSP 90-beta (Homo sapiens) (P08238 whole entry): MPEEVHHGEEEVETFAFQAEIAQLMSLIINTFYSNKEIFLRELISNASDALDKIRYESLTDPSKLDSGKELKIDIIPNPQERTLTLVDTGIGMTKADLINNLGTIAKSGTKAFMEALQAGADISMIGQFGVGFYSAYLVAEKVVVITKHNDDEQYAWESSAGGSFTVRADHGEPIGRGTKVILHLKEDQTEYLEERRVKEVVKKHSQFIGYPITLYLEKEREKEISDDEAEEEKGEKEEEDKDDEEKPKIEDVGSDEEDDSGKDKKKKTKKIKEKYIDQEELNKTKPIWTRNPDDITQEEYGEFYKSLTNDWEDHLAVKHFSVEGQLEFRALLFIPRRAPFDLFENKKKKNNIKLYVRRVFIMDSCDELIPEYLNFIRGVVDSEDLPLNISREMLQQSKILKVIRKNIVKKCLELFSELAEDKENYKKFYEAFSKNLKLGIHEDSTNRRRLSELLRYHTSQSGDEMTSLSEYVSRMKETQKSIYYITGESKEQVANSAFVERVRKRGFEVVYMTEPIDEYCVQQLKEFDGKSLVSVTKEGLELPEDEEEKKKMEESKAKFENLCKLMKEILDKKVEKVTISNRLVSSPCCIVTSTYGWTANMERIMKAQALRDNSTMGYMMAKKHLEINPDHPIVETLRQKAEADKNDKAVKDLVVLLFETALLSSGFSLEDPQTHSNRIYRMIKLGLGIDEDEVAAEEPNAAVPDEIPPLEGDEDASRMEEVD
Procedure, shortened: (§2)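 MCF-7 cells exposed 24 h to various concentrations in DMSO (1% final) or vehicle. Cells lysed in RIPA with 1 mM PMSF, 2 mM orthovanadate and protease inhibitors, 1 h on ice, then clarified at 14000g for 10 min at 4 °C; protein by BCA. 20 μg protein run under reducing conditions, blotted to nitrocellulose, probed with specific antibodies plus HRP secondary, read by chemiluminescence; β-actin also probed.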

[6] = target: Heat shock protein HSP 90-beta (Homo sapiens) (UniProt P08238); test: Inhibition of HSP90 in human MCF7 cells assessed as induction of HSP90 client protein Her2 degradation after 24 hrs by Western blot analysis; format: cell-based; procedure, shortened: as §2

| SMILES | IC50 (MCF7 [1]) [µM] | IC50 (SK-BR-3 [2]) [µM] | Activity [5] | Activity [6] | Ratio IC50 (SK-BR-3 [3]) | inhibition (MCF7 [4]) |
| --- | --- | --- | --- | --- | --- | --- |
| CO[C@@H]1[C@@H](O)[C@@H](O)[C@H](Oc2ccc3c(=O)c(-c4ccc5c(c4)OCO5)coc3c2C)OC1(C)C | 18.4 | 21.4 | – | – | – | – |
| CC(=O)Nc1coc2c(C)c(OC(C)=O)ccc2c1=O | > 100 | > 100 | – | – | – | – |
| CC(=O)Nc1cc(=O)c2cc(OC(C)=O)ccc2o1 | > 100 | > 100 | – | – | – | – |
| COc1cccc(-c2cc(C(=O)Nc3coc4c(C)c(O)ccc4c3=O)ccc2OC)c1 | 4.9 | 44.1 | – | – | 1.9 | – |
| COc1cccc(-c2cc(C(=O)Nc3cc(=O)c4cc(O[C@@H]5OC(C)(C)[C@H](OC)[C@@H](O)[C@H]5O)ccc4o3)ccc2OC)c1 | 14.7 | 33.8 | – | – | – | – |
| COc1cccc(-c2cc(C(=O)Nc3coc4cc(O)cc(O)c4c3=O)ccc2OC)c1 | 9.7 | 21.3 | – | – | 1.9 | – |
| CC(=O)Nc1coc2cc(O)ccc2c1=O | > 100 | > 100 | – | – | – | – |
| CC(=O)Nc1coc2cc(OC(C)=O)ccc2c1=O | > 100 | > 100 | – | – | – | – |
| CO[C@@H]1[C@@H](O)[C@@H](O)[C@H](Oc2ccc3oc(NC(C)=O)cc(=O)c3c2)OC1(C)C | > 100 | > 100 | – | – | – | – |
| CO[C@@H]1[C@@H](O)[C@@H](O)[C@H](Oc2ccc3c(=O)c(NC(C)=O)coc3c2)OC1(C)C | > 100 | > 100 | – | – | – | – |
| COc1cccc(-c2cc(C(=O)Nc3coc4cc(OC(C)=O)cc(O)c4c3=O)ccc2OC)c1 | 5.1 | 3.3 | – | – | – | – |
| COc1cccc(-c2cc(C(=O)Nc3cc(=O)c4cc(OC(C)=O)ccc4o3)ccc2OC)c1 | > 100 | > 100 | – | – | – | – |
| CO[C@@H]1[C@@H](O)[C@@H](O)[C@H](Oc2ccc3cc(NC(=O)CCCCC(=O)Nc4cc5ccc(O[C@@H]6OC(C)(C)[C@H](OC)[C@@H](O)[C@H]6O)cc5oc4=O)c(=O)oc3c2)OC1(C)C | – | 2 | – | – | – | – |
| COc1cccc(-c2cc(C(=O)Nc3coc4c(C)c(O[C@@H]5OC(C)(C)[C@H](OC)[C@@H](O)[C@H]5O)ccc4c3=O)ccc2OC)c1 | 51.6 | 46 | – | – | – | – |
| COc1cccc(-c2cc(C(=O)Nc3coc4cc(O[C@@H]5OC(C)(C)[C@H](OC)[C@@H](O)[C@H]5O)cc(O)c4c3=O)ccc2OC)c1 | 23.6 | 19.4 | – | – | – | – |
| COc1cccc(-c2cc(C(=O)Nc3cc(=O)c4cc(O)ccc4o3)ccc2OC)c1 | 10.5 | 19.6 | – | – | – | – |
| CO[C@@H]1[C@@H](O)[C@@H](O)[C@H](Oc2cc(O)c3c(=O)c(NC(C)=O)coc3c2)OC1(C)C | > 100 | > 100 | – | – | – | – |
| CC(=O)Nc1cc(=O)c2cc(O)ccc2o1 | > 100 | > 100 | – | – | – | – |
| COc1cccc(-c2cc(C(=O)Nc3coc4cc(O)ccc4c3=O)ccc2OC)c1 | 8.6 | 37.1 | – | – | 1.9 | – |
| CC(=O)Nc1coc2c(C)c(O)ccc2c1=O | > 100 | > 100 | – | – | – | – |
| CC(=O)Nc1coc2cc(O)cc(O)c2c1=O | > 100 | > 100 | – | – | – | – |
| COc1cccc(-c2cc(C(=O)Nc3coc4c(C)c(OC(C)=O)ccc4c3=O)ccc2OC)c1 | 4.8 | 17 | – | – | – | – |
| COc1cccc(-c2cc(C(=O)Nc3coc4cc(O[C@@H]5OC(C)(C)[C@H](OC)[C@@H](O)[C@H]5O)ccc4c3=O)ccc2OC)c1 | 25.2 | 29 | Dose-dependent effect | Dose-dependent effect | – | Active |
| CO[C@@H]1[C@@H](O)[C@@H](O)[C@H](Oc2ccc3c(=O)c(NC(C)=O)coc3c2C)OC1(C)C | > 100 | > 100 | – | – | – | – |
| COc1cccc(-c2cc(C(=O)Nc3coc4cc(OC(C)=O)ccc4c3=O)ccc2OC)c1 | 9.5 | 18.4 | – | – | – | – |

More lines, main results first:

| IC50 (MCF7 [1]) [µM] | IC50 (SK-BR-3 [2]) [µM] | Activity [5] | Activity [6] | SMILES | Ratio IC50 (SK-BR-3 [3]) | inhibition (MCF7 [4]) |
| --- | --- | --- | --- | --- | --- | --- |
| 13.1 | 36.5 | – | – | CC(C)=CCc1cc2c(=O)c(-c3ccc4c(c3)OCO4)coc2cc1O | – | – |
| > 100 | > 100 | – | – | CO[C@@H]1[C@@H](O)[C@@H](O)[C@H](Oc2cc(O)c3c(=O)c(-c4ccc5c(c4)OCO5)coc3c2)OC1(C)C | – | – |
| 70 | > 100 | – | – | O=c1c(-c2ccc3c(c2)OCO3)coc2cc(O)cc(O)c12 | – | – |
| > 100 | > 100 | – | – | O=c1c(-c2ccc3c(c2)OCO3)coc2cc(O)ccc12 [PSEUDOBAPTOGENIN] | – | – |
| 11.9 | – | – | – | CC(C)=CCc1c(O)cc2occ(-c3ccc4c(c3)OCO4)c(=O)c2c1O [DERRUBONE] | – | – |
| > 100 | > 100 | – | – | Cc1c(O)ccc2c(=O)c(-c3ccc4c(c3)OCO4)coc12 | – | – |
| > 100 | > 100 | – | – | CC(=O)Oc1cc(O)c2c(=O)c(-c3ccc4c(c3)OCO4)coc2c1 | – | – |
| > 100 | > 100 | – | – | CC(=O)Oc1ccc2c(=O)c(-c3ccc4c(c3)OCO4)coc2c1 | – | – |
| 93.7 | > 100 | – | – | CC(=O)Nc1coc2cc(OC(C)=O)cc(O)c2c1=O | – | – |
| 49.2 | > 100 | – | – | CC(C)=CCc1cc2c(=O)c(-c3ccc4c(c3)OCO4)coc2c(C)c1O | – | – |
| > 100 | > 100 | – | – | CC(=O)Oc1ccc2c(=O)c(-c3ccc4c(c3)OCO4)coc2c1C | – | – |
| 9.2 | 18 | – | – | CO[C@@H]1[C@@H](O)[C@@H](O)[C@H](Oc2ccc3c(=O)c(-c4ccc5c(c4)OCO5)coc3c2)OC1(C)C | – | – |
